These results are taken from ChEMBL document CHEMBL1773052, “3-Trifluoromethylquinoxaline N,N'-dioxides as anti-trypanosomatid agents. Identification of optimal anti-T. cruzi agents and mechanism of action studies” (J Med Chem, 2011).

pIC50: −log10 of the molar value. The source made the active and inactive calls. The calls are words filed in the database; no cut-off is given here.

The subject of data set [1] is Trypanosoma cruzi. In words: Antitrypanosomal activity against Trypanosoma cruzi CL Brener clone infected in Swiss albino mouse assessed as increase of mouse survival days at 50 mg/kg/day, po relative to control. In kind it is functional.
In data set [2] the test system is Trypanosoma cruzi. In words: Antitrypanosomal activity against Trypanosoma cruzi Y infected in Swiss albino mouse assessed as increase of mouse survival days at 50 mg/kg/day, po relative to control. It counts as functional.
In data set [3] the test system is Trypanosoma cruzi. Put plainly: Antitrypanosomal activity against Trypanosoma cruzi CL Brener clone infected in BALB/c mouse assessed as increase of mouse survival days at 50 mg/kg/day, po relative to control. It counts as functional.
Data set [4] relates to Trypanosoma cruzi. Put plainly: Antitrypanosomal activity against Trypanosoma cruzi Y infected in Swiss albino mouse assessed as reduction of microbial antibody level at 50 mg/kg/day, po by Wilconxon test. It counts as functional, organism-based. An outline of the steps:
(§1)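 Male BALB/c or Swiss albino mice, 30 days old, SPF, infected ip with 10³ blood trypomastigotes (CL Brener or Y). Oral dosing in PBS for 10 days. Controls: 10 mice on PBS; treated groups of 8. Tail-vein parasitemia weekly for 60 days, mortality recorded. Anti-T. cruzi antibodies measured by ELISA, run twice, at 30 and 60 or 90 days post-infection.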

Data set [5] has as its system Trypanosoma cruzi. In words: Antitrypanosomal activity against Trypanosoma cruzi CL Brener clone infected in BALB/c mouse assessed as reduction of microbial antibody level at 50 mg/kg/day, po after 90 days by Wilconxon test. In kind it is functional, organism-based. An outline of the steps:
as §1

The test system of data set [6] is Trypanosoma cruzi. In words: Antitrypanosomal activity against Trypanosoma cruzi Tulahuen 2 epimastigotes assessed as growth inhibition at 25 uM after 5 days relative to control. In kind it is functional. The note with it: Tulahuen 2, 120 h, read-out: GI. An outline of the steps: (§2)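 Epimastigotes grown axenically at 28 °C in BHI-tryptose + 5% FBS; a 10-day stationary culture was inoculated to 1 × 10⁶ cells/mL. Drug added from DMSO stock, final DMSO ≤0.4%, vehicle control. A600 read daily. PGI on day 5 corrects for day-0 absorbance, relative to control. […] Three independent experiments.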

In data set [7] the test system is Trypanosoma cruzi. In words: Antitrypanosomal activity against Trypanosoma cruzi Tulahuen 2 epimastigotes assessed as growth inhibition after 5 days. It counts as functional. The note with it: Tulahuen 2, 120 h, read-out: ID50. Put shortly:
as §2

The test system of data set [8] is Trypanosoma cruzi. Put plainly: Antitrypanosomal activity against Trypanosoma cruzi CL Brener clone epimastigotes assessed as cell death at 25 uM after 2 days by MTT assay relative to control. In kind it is functional. Put shortly:
(§3)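 Epimastigotes of each strain taken in exponential growth in BHI-tryptose with 5% FBS, 1 mL per well. Compounds added from DMSO and kept 2 days at 28 °C. Cells washed twice and resuspended in PBS-glucose (5.5 mM), then given 0.4 mg/mL MTT for 4 h at 28 °C. Lysis in SDS-isopropanol, OD read. Triplicate wells, six growth controls. PCyt taken against control, corrected for medium-only wells.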
In general terms: Tetrazolium assays rely on reduction of a dye to a coloured formazan, in cell work by metabolically active cells.

Data set [9] deals with Trypanosoma cruzi. In words: Antitrypanosomal activity against Trypanosoma cruzi CL Brener clone epimastigotes assessed as cell death after 2 days by MTT assay. In kind it is functional. The settings on record: 48 h, read-out: ID50 (the source's name). An outline of the steps: (§4)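 Parasites in exponential growth, in BHI-tryptose + 5% FBS for T. cruzi or RPMI + 5% FBS for L. braziliensis, 28 °C, 24-well plates. Compounds in DMSO; miltefosine in ethanol. 2-day exposure, two PBS-glucose (5.5 mM) washes, then MTT 0.4 mg/mL for 4 h at 28 °C. SDS-isopropanol lysis, OD read. Triplicates, six growth controls.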

Data set [10] has as its system Trypanosoma cruzi. In words: Antitrypanosomal activity against Trypanosoma cruzi Y epimastigotes assessed as cell death at 25 uM after 2 days by MTT assay relative to control. In kind it is functional. An outline of the steps:
as §3

Data set [11] concerns Trypanosoma cruzi. Put plainly: Antitrypanosomal activity against Trypanosoma cruzi Y epimastigotes assessed as cell death after 2 days by MTT assay. In kind it is functional. The note with it: 48 h, read-out: ID50 (the source's name). An outline of the steps:
as §4

The test system of data set [12] is Trypanosoma cruzi. Put plainly: Antitrypanosomal activity against Trypanosoma cruzi Colombiana epimastigotes assessed as cell death at 25 uM after 2 days by MTT assay relative to control. It counts as functional. An outline of the steps:
as §3

Data set [13] concerns Leishmania braziliensis. In words: Antileishmanial activity against Leishmania braziliensis MHOM/BR/00/LTB300 promastigotes assessed as cell death after 2 days by MTT assay. The settings on record: MHOM/BR/00/LTB300, 48 h, read-out: ID50 (the source's name). It counts as functional. An outline of the steps:
as §4

Data set [14] has as its system Trypanosoma cruzi. Put plainly: Antitrypanosomal activity against Trypanosoma cruzi CL Brener clone trypomastigotes in parasite infected BALB/c mouse blood assessed as parasite lysis at 250 ug/ml after 24 hrs relative to control. It counts as functional. Put shortly:
(§5)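 Blood from BALB/c mice 7 days post-infection, taken by cardiac puncture into 3.8% sodium citrate (7:3). Compounds dissolved in DMSO, diluted in PBS to 100 or 250 μg/mL. 10 μL mixed with 100 μL infected blood (~10⁶ parasites/mL), in triplicate. Shaken 10 min at RT, held 4 °C for 24 h. Parasites counted by microscopy; gentian violet 250 μg/mL as standard.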

For data set [15], the system named is Trypanosoma cruzi. Put plainly: Antitrypanosomal activity against Trypanosoma cruzi CL Brener clone trypomastigotes in parasite infected BALB/c mouse blood assessed as parasite lysis at 100 ug/ml after 24 hrs relative to control. It counts as functional. Put shortly: as §5
The nature of data set [16]: Cytotoxicity against mouse J774 cells. It counts as cell-based. The note with it: read-out: ID50 (the source's name).
Data set [17] in a line: Selectivity index, ratio of ID50 for mouse J774 cells to ID50 for Trypanosoma cruzi Tulahuen 2 epimastigotes. The note with it: J774 cells versus Trypanosoma cruzi Tulahuen 2 epimastigotes, read-out: Selectivity Index. It counts as toxicity, cell-based.
For data set [18], the system named is Salmonella typhimurium. In words: Mutagenic activity in Salmonella Typhimurium TA98 assessed as number of revertants at 0.005 to 15 ug/plate by Ames test in absence of S9 fraction. In kind it is toxicity, organism-based. The settings on record: salmonella enterica subsp. enterica serovar typhimurium. Put shortly:
(§6)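 Direct plate incubation with S. typhimurium TA98 on minimal glucose agar. Toxicity to the strain tested first; doses run in triplicate from DMSO solutions, DMSO as negative control. Metabolic activation with 500 μL Aroclor-treated mouse liver S9. Positive controls: 4-nitro-o-phenylenediamine 20.0 μg/plate without S9; 2-aminofluorene 10.0 μg/plate with S9. Revertants counted manually; mutagenic if ≥2-fold the negative control at two consecutive doses.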

The subject of data set [19] is Salmonella typhimurium. Put plainly: Mutagenic activity in Salmonella Typhimurium TA98 assessed as number of revertants at 0.005 to 15 ug/plate by Ames test in presence of S9 fraction. In kind it is toxicity, organism-based. The note with it: salmonella enterica subsp. enterica serovar typhimurium. An outline of the steps: as §6
Data set [20] relates to Trypanosoma cruzi. Put plainly: Inhibition of mitochondrial dehydrogenase activity in Trypanosoma cruzi Y epimastigotes at 20 uM up to 120 mins by MTT assay. Put shortly:
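Y-strain epimastigotes, 10⁶ per well in 500 μL medium, treated with 20 μM compound at 28 °C, untreated wells as time-matched controls. At each time point cells counted, then MTT (50 μL of 5 mg/mL in PBS) added for 4 h. Stopped with acidic isopropanol, A570 read. Activity given as percent of untreated control.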

In data set [21] the test system is Trypanosoma cruzi. In words: Antitrypanosomal activity against Trypanosoma cruzi CL Brener clone infected in Swiss albino mouse assessed as increase of mouse survival days at 10 mg/kg/day, po relative to control. In kind it is functional.
The test system of data set [22] is Trypanosoma cruzi. Put plainly: Antitrypanosomal activity against Trypanosoma cruzi Y infected in Swiss albino mouse assessed as increase of mouse survival days at 10 mg/kg/day, po relative to control. In kind it is functional.
Data set [23] deals with Trypanosoma cruzi. In words: Antitrypanosomal activity against Trypanosoma cruzi Y infected in Swiss albino mouse assessed as increase of mouse survival days at 30 mg/kg/day, po relative to control. It counts as functional.
For data set [24], the system named is Trypanosoma cruzi. Put plainly: Antitrypanosomal activity against Trypanosoma cruzi CL Brener clone infected in BALB/c mouse assessed as increase of mouse survival days at 10 mg/kg/day, po relative to control. In kind it is functional.
Data set [25] concerns Trypanosoma cruzi. In words: Antitrypanosomal activity against Trypanosoma cruzi Y infected in Swiss albino mouse assessed as reduction of parasitemia level at 10 to 30 mg/kg/day, po by ELISA. In kind it is functional, organism-based. An outline of the steps: as §1
For orientation: An ELISA detects its analyte on a solid surface through an enzyme-linked reagent.

In data set [26] the test system is Trypanosoma cruzi. In words: Antitrypanosomal activity against Trypanosoma cruzi Y infected in Swiss albino mouse assessed as reduction of microbial antibody level at 10 to 30 mg/kg/day, po by Wilconxon test. In kind it is functional, organism-based. Put shortly:
as §1

Data set [27] relates to Trypanosoma cruzi. Put plainly: Antitrypanosomal activity against Trypanosoma cruzi CL Brener clone infected in BALB/c mouse assessed as reduction of parasitemia level at 10 mg/kg/day, po by ELISA. It counts as functional, organism-based. An outline of the steps:
as §1

Data set [28] deals with Trypanosoma cruzi. In words: Antitrypanosomal activity against Trypanosoma cruzi CL Brener clone infected in Swiss albino mouse assessed as reduction of parasitemia level at 10 mg/kg/day, po after 55 days by ELISA. The settings on record: in the assay text read “after 53 days” for “after 55 days”. It counts as functional, organism-based. Put shortly:
as §1

As for `O=C(Cn1ccnc1[N+](=O)[O-])NCc1ccccc1` [BENZNIDAZOLE], the survival at 50 mg/kg/day in data set [1] is 100%; in data set [2], 87.5%; in data set [3], 75%. Also, the result in data set [4] was Active. Besides, in data set [5], the outcome was inactive.
Turning to `O=C(c1ccccc1)c1c(C(F)(F)F)[n+]([O-])c2cc(F)c(F)cc2[n+]1[O-]`, in [6], the inhibition of growth at 25 µM was determined as 100%. Moreover, the pIC50 in data set [7] was 6.15; in data set [9] it was 5.96; in [11], 5.74; in data set [13], 5.89. Also, the Activity in [8] is on record as 96%; in data set [10], 100%; in [12] it was 100%; in data set [14], 84%; in data set [15], 63%; in data set [18] it was “Non-toxic”. Moreover, in data set [19], the Activity result was “Non-toxic”. Besides, in [16], the CC50 was found to be 8 µM. The selectivity ratio in data set [17] worked out at 11.4. For the same molecule, the inhibition result in data set [20] was “Active”. Besides, the survival at 50 mg/kg/day in [1] was 100%. Further, the survival at 10 mg/kg/day in [21], in data set [22] and in [24] was 100% throughout. Also, the survival at 30 mg/kg/day in data set [23] was found to be 87.5%. The result in [25], in data set [26], in data set [27] and in [28] was Active.
